In BindingDB's records for doi:10.1128/aac.00067-07 (Rutgers University, 2007):
Converted amounts (≈) assume the structure as drawn.

Experiments:
1,3-beta-glucan synthase [1] = molecular target: 1,3-beta-glucan synthase (Pichia kudriavzevii, UniProt Q4U2W2); experiment: Inhibition of FKS1 from Candida krusei 98 isolate
Outline: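 Glucan synthase enzyme complex isolated from the pretreatment clinical strain Ck-98 and titrated with the echinocandin. Inhibition curves were fitted with a sigmoidal variable-slope dose-response model to give IC50 in ng/ml.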

1,3-beta-glucan synthase [2] = molecular target: 1,3-beta-glucan synthase (Pichia kudriavzevii, UniProt Q4U2W2, F655C); experiment: Inhibition of FKS1 T2080K mutant from Candida krusei 100 isolate
Chain of 1,3-beta-glucan synthase (Pichia kudriavzevii, UniProt Q4U2W2, F655C) (Q4U2W2 entry or part of it F655C): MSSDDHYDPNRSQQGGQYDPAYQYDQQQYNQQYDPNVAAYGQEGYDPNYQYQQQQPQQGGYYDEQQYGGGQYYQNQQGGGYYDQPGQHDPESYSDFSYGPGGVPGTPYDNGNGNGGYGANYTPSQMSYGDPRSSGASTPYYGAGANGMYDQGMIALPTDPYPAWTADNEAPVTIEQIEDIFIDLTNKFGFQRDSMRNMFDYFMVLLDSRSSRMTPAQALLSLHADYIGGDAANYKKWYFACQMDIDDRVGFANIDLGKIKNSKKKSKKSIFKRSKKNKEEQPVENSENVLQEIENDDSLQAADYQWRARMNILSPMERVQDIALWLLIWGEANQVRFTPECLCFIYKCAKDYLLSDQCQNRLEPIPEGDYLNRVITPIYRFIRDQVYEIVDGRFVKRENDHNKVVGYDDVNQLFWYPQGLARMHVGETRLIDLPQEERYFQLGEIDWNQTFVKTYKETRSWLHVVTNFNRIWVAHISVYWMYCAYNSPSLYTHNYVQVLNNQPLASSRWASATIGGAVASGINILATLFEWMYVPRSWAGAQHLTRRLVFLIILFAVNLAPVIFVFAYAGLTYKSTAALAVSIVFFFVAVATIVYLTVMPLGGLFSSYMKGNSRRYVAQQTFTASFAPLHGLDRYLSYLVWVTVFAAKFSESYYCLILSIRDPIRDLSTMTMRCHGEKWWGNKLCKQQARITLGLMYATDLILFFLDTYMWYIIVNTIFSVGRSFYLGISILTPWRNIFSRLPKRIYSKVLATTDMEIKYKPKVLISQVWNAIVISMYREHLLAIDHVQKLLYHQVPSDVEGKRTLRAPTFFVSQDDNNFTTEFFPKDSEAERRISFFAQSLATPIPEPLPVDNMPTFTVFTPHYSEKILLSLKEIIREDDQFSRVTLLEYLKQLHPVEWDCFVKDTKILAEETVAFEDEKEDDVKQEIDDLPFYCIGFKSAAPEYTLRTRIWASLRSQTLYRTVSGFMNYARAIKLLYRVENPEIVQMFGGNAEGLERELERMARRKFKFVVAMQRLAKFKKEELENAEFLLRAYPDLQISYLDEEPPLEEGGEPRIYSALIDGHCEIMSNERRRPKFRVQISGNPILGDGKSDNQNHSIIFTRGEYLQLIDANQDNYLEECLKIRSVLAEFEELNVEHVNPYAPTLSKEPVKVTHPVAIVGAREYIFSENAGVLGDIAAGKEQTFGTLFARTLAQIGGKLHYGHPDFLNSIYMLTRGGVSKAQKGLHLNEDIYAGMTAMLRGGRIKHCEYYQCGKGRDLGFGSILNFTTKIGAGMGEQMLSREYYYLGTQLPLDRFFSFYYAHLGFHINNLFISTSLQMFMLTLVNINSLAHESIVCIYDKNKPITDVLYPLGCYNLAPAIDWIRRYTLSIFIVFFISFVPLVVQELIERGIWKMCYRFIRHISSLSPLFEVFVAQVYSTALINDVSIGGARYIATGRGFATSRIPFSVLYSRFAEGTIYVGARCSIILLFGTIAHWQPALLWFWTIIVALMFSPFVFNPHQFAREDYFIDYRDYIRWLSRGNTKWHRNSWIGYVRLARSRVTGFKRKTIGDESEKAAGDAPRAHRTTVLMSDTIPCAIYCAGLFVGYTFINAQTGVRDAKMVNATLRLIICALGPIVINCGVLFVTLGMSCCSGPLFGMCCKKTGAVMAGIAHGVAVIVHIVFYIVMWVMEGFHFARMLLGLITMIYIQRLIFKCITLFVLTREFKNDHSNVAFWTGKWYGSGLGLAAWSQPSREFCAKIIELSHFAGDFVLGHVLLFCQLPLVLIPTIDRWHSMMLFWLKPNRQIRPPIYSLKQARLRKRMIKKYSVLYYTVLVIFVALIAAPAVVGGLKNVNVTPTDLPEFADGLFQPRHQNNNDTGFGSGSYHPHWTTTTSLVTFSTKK
Outline: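 Glucan synthase enzyme complex isolated from posttreatment strain Ck-100. Caspofungin titrated against the enzyme. Inhibition curve fitted with a two-site competition algorithm to give IC50 in ng/ml.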

Chain of 1,3-beta-glucan synthase (Pichia kudriavzevii, UniProt Q4U2W2) (Q4U2W2 whole entry): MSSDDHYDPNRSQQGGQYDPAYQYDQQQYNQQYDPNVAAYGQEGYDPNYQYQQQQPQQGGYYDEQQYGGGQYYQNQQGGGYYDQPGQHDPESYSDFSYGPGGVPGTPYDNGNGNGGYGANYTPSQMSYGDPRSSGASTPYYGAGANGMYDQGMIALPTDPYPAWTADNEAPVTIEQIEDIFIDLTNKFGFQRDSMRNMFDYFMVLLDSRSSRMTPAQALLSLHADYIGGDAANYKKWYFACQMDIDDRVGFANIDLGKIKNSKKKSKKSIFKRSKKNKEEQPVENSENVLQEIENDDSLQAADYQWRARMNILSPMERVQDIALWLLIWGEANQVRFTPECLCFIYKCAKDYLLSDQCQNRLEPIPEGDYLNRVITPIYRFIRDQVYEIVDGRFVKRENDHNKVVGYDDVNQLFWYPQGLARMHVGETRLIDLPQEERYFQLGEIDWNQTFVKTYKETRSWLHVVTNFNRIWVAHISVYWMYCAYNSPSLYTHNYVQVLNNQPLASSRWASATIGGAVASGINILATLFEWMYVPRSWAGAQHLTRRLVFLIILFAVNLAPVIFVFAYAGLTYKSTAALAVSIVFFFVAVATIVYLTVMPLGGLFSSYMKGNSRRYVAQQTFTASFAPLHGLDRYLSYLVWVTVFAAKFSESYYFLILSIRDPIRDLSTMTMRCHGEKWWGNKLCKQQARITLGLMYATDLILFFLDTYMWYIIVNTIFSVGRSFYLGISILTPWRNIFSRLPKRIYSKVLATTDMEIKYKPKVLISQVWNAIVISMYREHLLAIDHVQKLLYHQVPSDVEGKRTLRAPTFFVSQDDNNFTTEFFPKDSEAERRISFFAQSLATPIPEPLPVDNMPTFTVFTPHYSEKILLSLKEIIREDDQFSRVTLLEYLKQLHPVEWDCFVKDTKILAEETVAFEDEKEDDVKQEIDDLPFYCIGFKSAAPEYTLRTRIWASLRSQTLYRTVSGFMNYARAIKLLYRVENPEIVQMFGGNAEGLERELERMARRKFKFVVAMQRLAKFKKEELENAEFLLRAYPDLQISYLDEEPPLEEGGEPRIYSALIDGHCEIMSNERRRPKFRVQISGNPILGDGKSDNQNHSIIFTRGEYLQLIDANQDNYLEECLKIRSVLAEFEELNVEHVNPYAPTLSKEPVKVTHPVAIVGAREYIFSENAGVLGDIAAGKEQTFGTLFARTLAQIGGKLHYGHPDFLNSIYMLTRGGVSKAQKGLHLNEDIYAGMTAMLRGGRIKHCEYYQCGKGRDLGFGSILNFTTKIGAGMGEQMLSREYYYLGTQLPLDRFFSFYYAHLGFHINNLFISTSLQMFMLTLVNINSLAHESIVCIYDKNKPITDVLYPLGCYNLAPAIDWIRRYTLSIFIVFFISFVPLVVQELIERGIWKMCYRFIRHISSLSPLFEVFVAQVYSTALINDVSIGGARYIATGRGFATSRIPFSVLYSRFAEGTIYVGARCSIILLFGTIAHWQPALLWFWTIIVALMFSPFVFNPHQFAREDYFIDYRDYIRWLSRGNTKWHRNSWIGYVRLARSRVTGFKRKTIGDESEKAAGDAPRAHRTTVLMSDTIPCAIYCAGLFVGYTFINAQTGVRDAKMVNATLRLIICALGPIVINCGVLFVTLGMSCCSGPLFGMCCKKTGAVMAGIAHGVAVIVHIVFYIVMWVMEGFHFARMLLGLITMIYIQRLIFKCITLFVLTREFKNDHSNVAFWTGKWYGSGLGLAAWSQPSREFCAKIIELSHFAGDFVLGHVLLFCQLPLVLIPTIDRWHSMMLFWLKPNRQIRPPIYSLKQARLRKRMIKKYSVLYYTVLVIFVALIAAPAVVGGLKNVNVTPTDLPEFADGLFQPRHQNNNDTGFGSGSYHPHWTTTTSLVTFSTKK

SMILES: CCC(C)CC(C)CCCCCCCCC(=O)N[C@H]1C[C@@H](O)[C@@H](NCCN)NC(=O)[C@@H]2[C@@H](O)CCN2C(=O)[C@H]([C@H](O)CCN)NC(=O)[C@H]([C@H](O)[C@@H](O)c2ccc(O)cc2)NC(=O)[C@@H]2C[C@@H](O)CN2C(=O)[C@H]([C@@H](C)O)NC1=O (some centres not stated) [CHEBI:474180]
- IC50 (1,3-beta-glucan synthase [1]): 0.0068 µg/mL (≈ 0.00622 µM)
- IC50 (1,3-beta-glucan synthase [2]): 3.94 µg/mL (≈ 3.61 µM)
